ChEMBL document CHEMBL1149108, “Arecoline tripeptide inhibitors of proteasome” (J Med Chem, 2004)
Non-standard residues stand in square brackets, D forms with d. Residues, ends and D or L forms follow the SMILES beside them. ξ: configuration not given here. *: point of attachment. Fmoc = O=C(OCC1c2ccccc2-c2ccccc21)*; Cbz = O=C(OCc1ccccc1)*; ξNle = CCCCC(N)C(=O)O; NHBn = c1ccc(CN*)cc1

What was measured:
Proteasome [1] = experiment: Inhibitory activity was evaluated against chymotrypsin-like enzyme; type: subcellular
Outline: (§1)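 Proteasome partially purified from lymphoblastoid cell lines, affinity-purified and dialysed against 25 mM Tris-HCl pH 7.5. Enzyme untreated or pretreated with 0.01-20 µM compound, then incubated 30 min at 37 °C in activity buffer with fluorogenic substrate: Suc-LLVY-AMC for chymotrypsin-like, Boc-LRR-AMC for trypsin-like. Fluorescence read at ex 360/em 465 nm; IC50 derived.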

Proteasome [2] = experiment: Inhibitory activity was evaluated against trypsin-like (proteasome) enzyme; type: subcellular; outline: as §1
Proteasome [3] = experiment: Inhibitory activity was evaluated against postacid PGPH active site; type: subcellular
Outline: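 Postacidic (PGPH) activity measured with Ac-YVAD-AMC on partially purified, affinity-purified lymphoblastoid proteasome in 25 mM Tris-HCl pH 7.5. Enzyme untreated or pretreated with 0.01-20 µM compound, then substrate added for 30 min at 37 °C in activity buffer. Fluorescence read at ex 360/em 465 nm; IC50 calculated.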

[4] = Half-life in culture medium was determined; type: ADME
Outline: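 Compound (stock 10 mg/mL in acetonitrile/H2O 1:1) added to RPMI containing 20% FCS and incubated at 37 °C for up to 2 days. Ethanol added to stop the reaction, then centrifugation and RP-HPLC of the supernatant. Half-life taken from least-squares linear regression of log inhibitor concentration versus time, at least five points.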

[5] = Half-life in human plasma was determined; type: ADME
Outline: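 Compound incubated with human plasma (0.6 mL in 1.5 mL total) in 10 mM Tris-HCl pH 7.5 at 37 °C for up to 360 min. Ethanol added to stop the reaction, then centrifugation and RP-HPLC of the supernatant. Half-life taken from least-squares regression of log concentration versus time, minimum five points.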

half-life [4] [h] | half-life [5] [h] | Compound | IC50 (Proteasome [1]) [µM] | IC50 (Proteasome [2]) [µM] | IC50 (Proteasome [3]) [µM]
– | – | CC(C)C[C@H](NC(=O)[C@H](CO)NC(=O)[C@H](Cc1ccccc1)NC(=O)OCc1ccccc1)C(=O)NCc1ccccc1 | 2.18 | 4.82 | 17.6
> 6 | > 6 | CC(C)C[C@H](NC(=O)[C@H](CO)NC(=O)[C@@H](NC(=O)C1=CCCNC1)C(C)C)C(=O)NCc1ccccc1 | 0.52 | 2.16 | > 20
– | – | CC(C)C[C@H](NC(=O)[C@H](CO)NC(=O)[C@H](Cc1ccccc1)NC(=O)OCC1c2ccccc2-c2ccccc21)C(=O)NCc1ccccc1 | 11 | 12.9 | 19.1
> 6 | > 6 | CC(C)C[C@H](NC(=O)[C@H](CO)NC(=O)[C@H](Cc1ccccc1)NC(=O)C1=CCCNC1)C(=O)NCc1ccccc1 | 1.23 | 2.93 | > 20
> 6 | 4.92 | CC(C)C[C@H](NC(=O)C1=CCCNC1)C(=O)N[C@@H](CC(C)C)C(=O)N[C@@H](CC(C)C)C(=O)NCc1ccccc1 | 1.41 | 2.57 | > 20
– | – | CCCCC(NC(=O)OCc1ccccc1)C(=O)N[C@@H](CO)C(=O)N[C@@H](CC(C)C)C(=O)NCc1ccccc1 (stereo partly drawn) (Cbz-[ξNle]-Ser-Leu-NHBn) | > 20 | 18.2 | > 20
– | – | CCCCC(NC(=O)OCC1c2ccccc2-c2ccccc21)C(=O)N[C@@H](CO)C(=O)N[C@@H](CC(C)C)C(=O)NCc1ccccc1 (stereo partly drawn) (Fmoc-[ξNle]-Ser-Leu-NHBn) | > 20 | > 20 | > 20
– | – | CC(C)C[C@H](NC(=O)[C@H](CO)NC(=O)[C@H](C)NC(=O)OCC1c2ccccc2-c2ccccc21)C(=O)NCc1ccccc1 (HELM PEPTIDE1{[O=C(OCC1c2ccccc2-c2ccccc21)[*:2]].A.S.L.[c1ccc(CN[*:1])cc1]}$$$$V2.0) | > 20 | > 20 | > 20
– | – | CC[C@H](C)[C@H](NC(=O)OCC1c2ccccc2-c2ccccc21)C(=O)N[C@@H](CO)C(=O)N[C@@H](CC(C)C)C(=O)NCc1ccccc1 (HELM PEPTIDE1{[O=C(OCC1c2ccccc2-c2ccccc21)[*:2]].I.S.L.[c1ccc(CN[*:1])cc1]}$$$$V2.0) | > 20 | > 20 | > 20
– | – | CC(C)C[C@H](NC(=O)OCC1c2ccccc2-c2ccccc21)C(=O)N[C@@H](CC(C)C)C(=O)N[C@@H](CC(C)C)C(=O)NCc1ccccc1 (HELM PEPTIDE1{[O=C(OCC1c2ccccc2-c2ccccc21)[*:2]].L.L.L.[c1ccc(CN[*:1])cc1]}$$$$V2.0) | 12.2 | 10.7 | > 20
– | – | CC(C)C[C@H](NC(=O)OCC1c2ccccc2-c2ccccc21)C(=O)N[C@@H](CO)C(=O)N[C@@H](CC(C)C)C(=O)NCc1ccccc1 (HELM PEPTIDE1{[O=C(OCC1c2ccccc2-c2ccccc21)[*:2]].L.S.L.[c1ccc(CN[*:1])cc1]}$$$$V2.0) | > 20 | > 20 | > 20
– | – | CC(C)C[C@H](NC(=O)[C@H](CO)NC(=O)[C@@H]1CCCN1C(=O)OCC1c2ccccc2-c2ccccc21)C(=O)NCc1ccccc1 (HELM PEPTIDE1{[O=C(OCC1c2ccccc2-c2ccccc21)[*:2]].P.S.L.[c1ccc(CN[*:1])cc1]}$$$$V2.0) | > 20 | > 20 | > 20
– | – | CC(C)C[C@H](NC(=O)[C@H](CO)NC(=O)[C@@H](NC(=O)OCC1c2ccccc2-c2ccccc21)C(C)C)C(=O)NCc1ccccc1 (HELM PEPTIDE1{[O=C(OCC1c2ccccc2-c2ccccc21)[*:2]].V.S.L.[c1ccc(CN[*:1])cc1]}$$$$V2.0) | 5.91 | 13.6 | > 20
– | – | CC(C)C[C@H](NC(=O)[C@H](CO)NC(=O)[C@H](C)NC(=O)OCc1ccccc1)C(=O)NCc1ccccc1 (HELM PEPTIDE1{[O=C(OCc1ccccc1)[*:2]].A.S.L.[c1ccc(CN[*:1])cc1]}$$$$V2.0) | > 20 | > 20 | > 20
– | – | CC[C@H](C)[C@H](NC(=O)OCc1ccccc1)C(=O)N[C@@H](CO)C(=O)N[C@@H](CC(C)C)C(=O)NCc1ccccc1 (HELM PEPTIDE1{[O=C(OCc1ccccc1)[*:2]].I.S.L.[c1ccc(CN[*:1])cc1]}$$$$V2.0) | > 20 | > 20 | > 20
– | – | CC(C)C[C@H](NC(=O)OCc1ccccc1)C(=O)N[C@@H](CC(C)C)C(=O)N[C@@H](CC(C)C)C(=O)NCc1ccccc1 (HELM PEPTIDE1{[O=C(OCc1ccccc1)[*:2]].L.L.L.[c1ccc(CN[*:1])cc1]}$$$$V2.0) | 9.51 | 8.93 | > 20
– | – | CC(C)C[C@H](NC(=O)OCc1ccccc1)C(=O)N[C@@H](CO)C(=O)N[C@@H](CC(C)C)C(=O)NCc1ccccc1 (HELM PEPTIDE1{[O=C(OCc1ccccc1)[*:2]].L.S.L.[c1ccc(CN[*:1])cc1]}$$$$V2.0) | > 20 | 15.8 | > 20
– | – | CC(C)C[C@H](NC(=O)[C@H](CO)NC(=O)[C@@H](NC(=O)OCc1ccccc1)C(C)C)C(=O)NCc1ccccc1 (HELM PEPTIDE1{[O=C(OCc1ccccc1)[*:2]].V.S.L.[c1ccc(CN[*:1])cc1]}$$$$V2.0) | 3.73 | 9.46 | > 20
